Laboratory results: ChEMBL document CHEMBL1127320, “Dual-action cephalosporins incorporating a 3'-tertiary-amine-linked quinolone” (J Med Chem, 1994)
Converted amounts (≈) assume the structure as drawn.

Experiments:
[1] = system: Escherichia coli; test: In vitro minimum inhibitory concentration was measured against Escherichia coli ATCC 25922 strain.; (</=); type: functional
Outline: (§1)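 MICs were determined by agar dilution with 2-fold dilutions giving final 128–0.0156 µg/mL, extended to 0.000977 µg/mL where needed. Streptococci were tested on brain heart infusion agar plus 20 units/mL catalase, Proteus on Mueller-Hinton with 3% agar, and others on Mueller-Hinton agar. Inocula were 100-fold-diluted overnight cultures, about 3 × 10^4 CFU/spot, read after overnight incubation at 36 °C.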

[2] = system: Serratia marcescens; test: In vitro minimum inhibitory concentration was measured against Serratia marcescens 1071(beta lactamase producer) strain.; type: functional
Outline: (§2)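 Streptococci were tested on brain heart infusion agar plus 20 units/mL catalase, Proteus on Mueller-Hinton with 3% agar, and others on Mueller-Hinton agar. Inocula were 100-fold-diluted overnight cultures, about 3 × 10^4 CFU/spot, read after overnight incubation at 36 °C.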

[3] = system: Staphylococcus aureus; test: In vitro minimum inhibitory concentration was measured against Staphylococcus aureus smith strain.; type: functional
[4] = system: Escherichia coli; test: In vitro minimum inhibitory concentration was measured against Escherichia coli TEM-1 (Beta lactamase producer) strain.; type: functional; outline: as §2
[5] = system: Escherichia coli; test: Minimum inhibitory concentration for DC2, a permeability mutant; outline: as §1
[6] = system: Micrococcus luteus; test: In vitro minimum inhibitory concentration was measured against Micrococcus luteus ATCC 9341 strain.; type: functional; outline: as §2
[7] = system: Pseudomonas aeruginosa; test: In vitro minimum inhibitory concentration was measured against Pseudomonas aeruginosa 8780 strain.; type: functional; outline: as §2
[8] = molecular target: T1, Penicillin-binding protein 1B (Escherichia coli K-12) (UniProt P02919); test: Affinity for penicillin binding protein 1b of Escherichia coli UB1005 (DC0) was evaluated.; design: unit not given here
T1 sequence (whole entry): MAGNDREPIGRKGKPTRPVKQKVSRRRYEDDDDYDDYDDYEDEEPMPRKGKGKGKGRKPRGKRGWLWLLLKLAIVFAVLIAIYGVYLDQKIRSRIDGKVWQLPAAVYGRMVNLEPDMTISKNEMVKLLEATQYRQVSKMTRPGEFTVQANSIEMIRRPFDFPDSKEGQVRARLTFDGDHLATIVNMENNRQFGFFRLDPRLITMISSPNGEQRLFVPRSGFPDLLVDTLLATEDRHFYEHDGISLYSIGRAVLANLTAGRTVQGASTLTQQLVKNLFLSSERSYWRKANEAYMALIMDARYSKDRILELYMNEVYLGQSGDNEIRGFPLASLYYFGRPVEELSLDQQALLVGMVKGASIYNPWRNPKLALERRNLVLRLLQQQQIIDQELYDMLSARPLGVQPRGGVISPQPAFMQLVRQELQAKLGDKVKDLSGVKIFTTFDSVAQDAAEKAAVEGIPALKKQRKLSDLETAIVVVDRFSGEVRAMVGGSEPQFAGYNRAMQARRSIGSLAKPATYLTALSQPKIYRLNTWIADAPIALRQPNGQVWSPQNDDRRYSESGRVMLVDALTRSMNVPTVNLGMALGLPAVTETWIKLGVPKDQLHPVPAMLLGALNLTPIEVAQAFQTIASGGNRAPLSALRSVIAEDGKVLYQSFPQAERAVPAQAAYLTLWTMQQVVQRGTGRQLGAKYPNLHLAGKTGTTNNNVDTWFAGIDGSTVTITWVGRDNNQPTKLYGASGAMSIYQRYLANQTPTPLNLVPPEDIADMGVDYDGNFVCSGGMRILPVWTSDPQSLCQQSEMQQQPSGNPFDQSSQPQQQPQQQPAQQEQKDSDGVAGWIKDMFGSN
Outline: (§3)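 Solubilised membranes from sonicated E. coli UB1005 served as the binding-protein source. Binding was read as inhibition of [14C]penicillin G binding.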

[9] = system: Streptococcus pyogenes; test: In vitro minimum inhibitory concentration was measured against Streptococcus pyogenes 4 strain.; type: functional; outline: as §2
[10] = Half life was measured as degradation by HPLC analysis.; type: ADME
[11] = system: Penicillin-binding protein 3 (Escherichia coli); test: Affinity for penicillin binding protein 3 of Escherichia coli UB1005 (DC0) was evaluated.; design: unit not given here
[12] = molecular target: T2, Peptidoglycan D,D-transpeptidase MrdA (Escherichia coli K-12) (UniProt P0AD65); test: Affinity for penicillin binding protein 2 of Escherichia coli UB1005 (DC0) was evaluated.; design: unit not given here; outline: as §3
T2 sequence (whole entry): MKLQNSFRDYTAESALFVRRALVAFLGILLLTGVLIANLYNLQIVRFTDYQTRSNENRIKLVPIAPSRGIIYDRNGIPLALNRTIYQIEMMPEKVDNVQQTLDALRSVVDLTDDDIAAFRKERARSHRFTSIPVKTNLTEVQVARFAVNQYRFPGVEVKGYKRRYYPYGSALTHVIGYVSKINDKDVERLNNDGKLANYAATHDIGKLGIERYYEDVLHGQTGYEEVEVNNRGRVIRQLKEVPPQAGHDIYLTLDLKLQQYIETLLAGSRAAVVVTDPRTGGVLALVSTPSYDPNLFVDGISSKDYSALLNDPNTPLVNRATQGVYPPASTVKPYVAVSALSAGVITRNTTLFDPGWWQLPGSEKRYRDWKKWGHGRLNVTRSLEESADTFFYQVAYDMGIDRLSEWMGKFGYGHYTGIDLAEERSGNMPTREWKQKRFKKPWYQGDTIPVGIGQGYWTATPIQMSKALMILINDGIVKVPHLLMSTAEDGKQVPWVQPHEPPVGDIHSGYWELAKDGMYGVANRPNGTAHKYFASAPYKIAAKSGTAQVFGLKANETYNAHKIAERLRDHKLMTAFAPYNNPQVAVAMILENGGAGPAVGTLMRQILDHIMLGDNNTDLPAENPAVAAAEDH

[13] = system: Staphylococcus aureus; test: In vitro minimum inhibitory concentration was measured against Staphylococcus aureus 67-0 (Methicillin resistant) strain.; type: functional
[14] = molecular target: T3, Penicillin-binding protein 1A (Escherichia coli K-12) (UniProt P02918); test: Affinity for penicillin binding protein 1a of Escherichia coli UB1005 (DC0) was evaluated.; design: unit not given here; outline: as §3
T3 sequence (whole entry): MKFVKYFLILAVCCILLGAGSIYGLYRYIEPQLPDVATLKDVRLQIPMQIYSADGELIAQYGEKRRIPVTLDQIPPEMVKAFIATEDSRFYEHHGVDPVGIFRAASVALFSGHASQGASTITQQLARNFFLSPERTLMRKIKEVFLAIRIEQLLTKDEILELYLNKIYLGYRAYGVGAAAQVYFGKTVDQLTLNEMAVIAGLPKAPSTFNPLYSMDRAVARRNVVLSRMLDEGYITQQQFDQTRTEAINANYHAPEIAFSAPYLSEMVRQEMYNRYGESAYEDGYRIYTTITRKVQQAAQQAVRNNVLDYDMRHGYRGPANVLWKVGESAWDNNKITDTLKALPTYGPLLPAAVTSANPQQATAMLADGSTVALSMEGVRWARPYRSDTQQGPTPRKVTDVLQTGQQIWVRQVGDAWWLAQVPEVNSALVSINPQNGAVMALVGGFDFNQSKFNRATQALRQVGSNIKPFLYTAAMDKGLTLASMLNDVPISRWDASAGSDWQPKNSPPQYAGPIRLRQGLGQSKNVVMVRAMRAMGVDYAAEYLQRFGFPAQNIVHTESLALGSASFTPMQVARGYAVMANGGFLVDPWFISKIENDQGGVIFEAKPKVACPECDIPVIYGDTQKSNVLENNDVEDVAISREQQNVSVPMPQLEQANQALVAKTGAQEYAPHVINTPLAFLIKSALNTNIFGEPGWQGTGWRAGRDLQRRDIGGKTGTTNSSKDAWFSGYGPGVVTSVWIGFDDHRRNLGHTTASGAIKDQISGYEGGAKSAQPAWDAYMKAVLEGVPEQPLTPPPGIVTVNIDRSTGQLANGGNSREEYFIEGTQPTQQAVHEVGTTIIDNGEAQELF

[15] = system: Streptococcus pneumoniae; test: In vitro minimum inhibitory concentration was measured against Streptococcus pneumoniae 6301 strain; type: functional; outline: as §2
[16] = system: Enterobacter cloacae; test: In vitro minimum inhibitory concentration was measured against Enterobacter cloacae 5699 strain.; type: functional
[17] = system: Pseudomonas aeruginosa; test: In vitro minimum inhibitory concentration was measured against Pseudomonas aeruginosa 18S/H strain.; type: functional; outline: as §2
[18] = system: Enterococcus faecalis; test: In vitro minimum inhibitory concentration was measured against Enterococcus faecalis ATCC 29212 strain.; type: functional; outline: as §2
[19] = system: Citrobacter freundii; test: In vitro minimum inhibitory concentration was measured against Citrobacter freundii BS-16 (beta lactamase producer) strain.; type: functional; outline: as §1
[20] = system: Proteus vulgaris; test: In vitro minimum inhibitory concentration was measured against Proteus vulgaris 1028BC (beta lactamase producer) strain.; type: functional; outline: as §2
[21] = system: Proteus mirabilis; test: In vitro minimum inhibitory concentration was measured against Proteus mirabilis 90 strain.; type: functional; outline: as §2
[22] = system: Klebsiella pneumoniae; test: In vitro minimum inhibitory concentration was measured against Klebsiella pneumoniae A strain.; type: functional; outline: as §2
[23] = system: Enterobacter cloacae; test: In vitro minimum inhibitory concentration was measured against Enterobacter cloacae p99 (beta lactamase producer) strain.; type: functional
[24] = system: Staphylococcus aureus; test: In vitro minimum inhibitory concentration was measured against Staphylococcus aureus 753 (Methicillin resistant) strain.; type: functional
[25] = system: Escherichia coli; test: In vitro minimum inhibitory concentration was measured against Escherichia coli 257 strain; (</=); type: functional; outline: as §1
[26] = system: Escherichia coli; test: In vitro minimum inhibitory concentration was measured against Escherichia coli 257 strain.; type: functional; outline: as §2
[27] = system: Escherichia coli; test: Minimum inhibitory concentration against E. coli UB1005 (DC0)
[28] = system: Penicillin-binding protein 3 (Escherichia coli); test: Affinity for penicillin binding protein 3 of Escherichia coli UB1005 (DC0) was evaluated.; (</=)

| SMILES | MIC [4] [µg/mL] | MIC [5] [µg/mL] | MIC [6] [µg/mL] | Binding affinity [8] | MIC [9] [µg/mL] | Binding affinity [12] | Binding affinity [14] | MIC [15] [µg/mL] | MIC [19] [µg/mL] | MIC [20] [µg/mL] | MIC [23] [µg/mL] | other results |
| --- | --- | --- | --- | --- | --- | --- | --- | --- | --- | --- | --- | --- |
| CCN1CCN(C(=O)N[C@@H](C(=O)N[C@@H]2C(=O)N3C(C(=O)O)=C(CN4CCN(c5cc6c(cc5F)c(=O)c(C(=O)O)cn6C5CC5)CC4)CS[C@H]23)c2ccc(O)cc2)C(=O)C1=O | 0.031 (≈ 0.036 µM) | 0.25 (≈ 0.29 µM) | 0.5 (≈ 0.581 µM) | > 100 | 0.125 (≈ 0.145 µM) | > 100 | > 100 | 0.125 (≈ 0.145 µM) | 0.063 (≈ 0.0732 µM) | 0.063 (≈ 0.0732 µM) | ≤ 0.016 | MIC [1]: < 0.016 µg/mL; MIC [2]: 0.25 µg/mL (≈ 0.29 µM); MIC [3]: 2 µg/mL (≈ 2.32 µM); MIC [7]: 8 µg/mL (≈ 9.29 µM); half-life [10]: 60 h; Binding affinity [11]: 2; MIC [13]: 16 µg/mL (≈ 18.6 µM); MIC [16]: 0.125 µg/mL (≈ 0.145 µM); MIC [17]: 2 µg/mL (≈ 2.32 µM); MIC [18]: 16 µg/mL (≈ 18.6 µM); MIC [21]: 1 µg/mL (≈ 1.16 µM); MIC [22]: 0.5 µg/mL (≈ 0.581 µM); MIC [24]: 2 µg/mL (≈ 2.32 µM); MIC [25]: < 0.016 µg/mL |
| O=C(O)C1=C(CN2CCN(c3cc4c(cc3F)c(=O)c(C(=O)O)cn4C3CC3)CC2)CS[C@@H]2[C@H](NC(=O)[C@H](O)c3ccccc3)C(=O)N12 | 0.125 (≈ 0.184 µM) | 2 (≈ 2.95 µM) | 0.031 (≈ 0.0457 µM) | > 100 | 0.031 (≈ 0.0457 µM) | > 100 | 100 | 0.063 (≈ 0.093 µM) | 0.125 (≈ 0.184 µM) | 0.063 (≈ 0.093 µM) | 0.031 (≈ 0.0457 µM) | MIC [26]: 0.125 µg/mL (≈ 0.184 µM); MIC [27]: 4 µg/mL (≈ 5.9 µM); Binding affinity [28]: < 0.1 |
